Measured values from ChEMBL document CHEMBL3351942, “Rexinoids isolated from Sophora tonkinensis with a gene expression profile distinct from the synthetic rexinoid bexarotene” (J Nat Prod, 2014).
Active and inactive are the calls of the source. No cut-off for these calls is given here.

Assays:
[1] = Activation of LXR in mouse C2C12 cells assessed as induction of FAS mRNA expression at 10 uM after 24 hrs by quantitative RT-PCR analysis; assay type: cell-based
How it was run: (§1)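 C2C12 myoblasts grown in DMEM/10% FBS, differentiated at confluence in 2% horse serum, medium changed every other day for 5 days; myotubes treated 24 h with or without T0901317 (1 μM). Total RNA, DNase-treated, oligo(dT) RT from 0.5 μg, SYBR green qPCR; normalized to β-actin (delta-delta Ct), fold over vehicle; mean ± SD of four determinants, one of two experiments.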

[2] = target: T1, Retinoic acid receptor RXR-alpha (Homo sapiens) (UniProt P19793); assay: (§2) Agonist activity at human RXR-alpha expressed in HEK293 cells coexpressing with pCMX-beta-gal after 24 to 48 hrs by luciferase reporter gene assay; assay type: cell-based
T1 sequence (whole entry): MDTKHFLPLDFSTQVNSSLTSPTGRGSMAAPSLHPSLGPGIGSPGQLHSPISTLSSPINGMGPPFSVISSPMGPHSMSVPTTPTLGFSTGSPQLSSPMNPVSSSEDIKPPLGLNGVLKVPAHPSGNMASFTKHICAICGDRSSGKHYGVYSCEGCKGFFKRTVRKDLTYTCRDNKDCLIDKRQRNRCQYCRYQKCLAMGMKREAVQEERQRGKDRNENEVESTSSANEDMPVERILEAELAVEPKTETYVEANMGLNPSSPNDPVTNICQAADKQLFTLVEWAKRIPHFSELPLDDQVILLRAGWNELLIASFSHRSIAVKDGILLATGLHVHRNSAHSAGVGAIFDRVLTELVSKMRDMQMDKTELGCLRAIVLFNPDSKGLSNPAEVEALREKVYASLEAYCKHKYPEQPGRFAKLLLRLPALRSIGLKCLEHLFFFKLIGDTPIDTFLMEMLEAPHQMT
How it was run: (§3)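 HEK293 cells transfected by calcium phosphate with 60 ng pCMX-hRXR-α, 150 ng CRBPII-tk-Luc and 30 ng pCMX-β-gal plus carrier pUC18 (600 ng DNA per well). After 8 h the cells were washed and exposed to compound in medium with 10% FBS for 24−48 h. Luciferase was normalized to β-galactosidase. Triplicate or quadruplicate; representative of three independent experiments; EC50 from dose-response.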

[3] = target: T2, Retinoic acid receptor RXR-alpha (Homo sapiens, UniProt P19793); assay: as §2; assay type: cell-based; how it was run: as §3
T2 sequence (P19793 whole entry): T1 sequence (whole entry)

[4] = Activation of LXR in mouse C2C12 cells assessed as induction of ApoE mRNA expression at 10 uM after 24 hrs in presence of T0901317 by quantitative RT-PCR analysis; assay type: cell-based; how it was run: as §1
[5] = target: T3, Retinoic acid receptor alpha (Homo sapiens) (UniProt P10276); assay: Activation of human RAR-alpha expressed in HEK293 cells coexpressing with tk-betaRE-Luc after 24 hrs by luciferase reporter gene assay; assay type: cell-based
T3 sequence (whole entry): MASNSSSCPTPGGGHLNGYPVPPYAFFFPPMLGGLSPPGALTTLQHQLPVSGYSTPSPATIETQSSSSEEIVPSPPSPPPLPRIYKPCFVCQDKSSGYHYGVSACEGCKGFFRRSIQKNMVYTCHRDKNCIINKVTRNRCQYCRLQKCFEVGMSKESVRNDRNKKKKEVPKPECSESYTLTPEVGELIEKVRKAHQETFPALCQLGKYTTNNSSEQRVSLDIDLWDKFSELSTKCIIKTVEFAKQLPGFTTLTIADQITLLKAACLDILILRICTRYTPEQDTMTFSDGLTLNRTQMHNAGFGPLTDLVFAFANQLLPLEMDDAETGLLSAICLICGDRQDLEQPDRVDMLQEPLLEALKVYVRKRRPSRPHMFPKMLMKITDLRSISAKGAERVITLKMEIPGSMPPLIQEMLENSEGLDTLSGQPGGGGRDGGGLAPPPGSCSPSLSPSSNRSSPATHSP
How it was run: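 Calcium phosphate transfection of HEK293 cells with 30 ng pCMX-hRAR-α, 120 ng tk-βRE-Luc and 30 ng pCMX-β-gal plus carrier pUC18 (600 ng DNA per well). Cells were washed 8 h later and incubated with compound in 10% FBS medium. Luciferase was normalized to β-galactosidase; triplicate or quadruplicate, representative of three experiments.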

[6] = target: T4, Peroxisome proliferator-activated receptor gamma (Homo sapiens) (UniProt P37231); assay: Activation of PPARgamma (unknown origin) by receptor-CBP cofactor complex formation assay
T4 sequence (whole entry): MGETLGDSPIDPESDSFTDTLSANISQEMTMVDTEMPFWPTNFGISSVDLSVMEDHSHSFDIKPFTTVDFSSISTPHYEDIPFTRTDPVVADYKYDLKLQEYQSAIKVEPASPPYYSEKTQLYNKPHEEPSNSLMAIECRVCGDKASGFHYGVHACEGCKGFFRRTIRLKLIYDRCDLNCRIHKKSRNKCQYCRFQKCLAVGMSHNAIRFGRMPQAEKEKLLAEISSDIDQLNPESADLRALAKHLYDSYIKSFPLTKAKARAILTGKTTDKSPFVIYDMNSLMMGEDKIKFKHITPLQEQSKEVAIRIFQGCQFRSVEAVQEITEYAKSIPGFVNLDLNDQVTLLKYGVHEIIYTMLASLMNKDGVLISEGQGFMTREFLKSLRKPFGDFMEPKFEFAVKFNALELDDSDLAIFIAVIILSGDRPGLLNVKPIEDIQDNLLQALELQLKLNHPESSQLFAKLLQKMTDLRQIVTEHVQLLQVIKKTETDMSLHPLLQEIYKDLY
How it was run: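 Cell-free cofactor recruitment ELISA: ligand-dependent binding of PPAR isotypes to CBP, detected by HRP-conjugated anti-PPAR antibody at OD450. Full agonists GW7647 (α), GW1929 (γ), GW501516 (δ) define 100%, vehicle 0%; efficacy as maximum B/Bmax% and potency as EC50.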

In the case of `CC(C)=CCc1cc([C@@H]2CC(=O)c3ccc(O)c(CC=C(C)C)c3O2)cc2c1OC(C(C)(C)O)C2` (stereo partly specified), the Activity [1] is reported as “inactive”, the Activity [2] is reported as “Dose-dependent effect” and the EC50 [3] is reported as 770 nM. The Activity [4] was “Active”, the Activity [5] was “inactive” and the Activity [6] was “inactive”.
